Assay results published in article PMC9008867 (Therapeutic Advances in Medical Oncology, 2022).
Like-named read-outs stand apart in the source and are kept apart here.

Legend:
Format in all cases: in vivo, human
[1] = system: Asian patients with advanced or metastatic malignancies
[2] = system: Asian patients with advanced or metastatic malignancies; assay: Adverse events; conditions: Schedule 3; patients n (%)
Outline: (§1)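 Test compound given orally by schedule. Schedule 1: Mon/Thu, 28-day cycle. Schedule 2: Mondays weekly, 28-day cycle. Schedule 3: Mon/Wed for 2 of 3 weeks, 21-day cycle. Schedule 4: Mon/Wed/Fri, 28-day cycle. All patients received anorexia/nausea prophylaxis. AEs were recorded up to 30 days after the last dose and graded every 2 weeks for cycles 1–2, then every 4 weeks.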

[3] = system: Asian patients with advanced or metastatic malignancies; assay: Phase 1a 3 + 3 dose escalation: DLT, MTD, RP2D, tolerability, deaths
Outline: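 Modified 3+3 design: ≥3 patients per cohort, expanded to six after one DLT; DLTs were assessed in cycle 1. DLT was possibly drug-related grade ≥3 nonhaematological toxicity (not reversible asymptomatic electrolyte changes or hair loss). Haematological DLT: grade 4 neutropenia ≥7 days, febrile neutropenia, or grade ≥3 thrombocytopenia with bleeding. 2/6 DLTs set the MTD; RP2D was the next lower level. Deaths were counted within 30 days of last dose.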

[4] = system: Asian patients with advanced or metastatic malignancies; assay: Adverse events; conditions: Schedule 4; patients n (%)
Outline: as §1

[5] = expansion phase, with drug holiday and pre-emptive antiemetic regimen
[6] = Schedule 2, 70 mg/m^2 once a week, six patients
[7] = Schedule 3, 50 mg/m^2, subsequent four patients

Structure (SMILES): O=C(/C=C\n1cnc(-c2cc(C(F)(F)F)cc(C(F)(F)F)c2)n1)NNc1cnccn1 [selinexor]
- tolerability ([1]; 60 mg twice a week, 2 out of 3 weeks, Asian patients): well tolerated
- Grade 3 fatigue ([1]; dose expansion phase): 8%
- grade 3 or 4 anaemia ([1]; dose expansion phase): 2%
- grade 3 or 4 hyponatremia ([1]; dose expansion phase): 23%
- grade 3 or 4 thrombocytopenia ([1]; dose expansion phase): 5%
- grade 3 or 4 vomiting ([1]; dose expansion phase): 5%
- patients with grade 3 or 4 cytopenias ([1]; expansion phase): less than 3%
- grade 3 or more nausea [1, 5]: no grade 3 or more nausea
- incidence of nausea [1, 5]: 30%
- deaths ([1]; phase 1b expansion cohort, none attributed to the study drug): Five
- Abdominal discomfort, Any grade ([1]; phase 1b, patients n (%)): 5 (13.15) %
- Abdominal discomfort, G1/G2 ([1]; phase 1b, patients n (%)): 4 (10.52) %
- Abdominal discomfort, G3/G4 ([1]; phase 1b, patients n (%)): 1 (2.63) %
- Abdominal distension, Any grade ([1]; phase 1b, patients n (%)): 1 (2.63) %
- Abdominal distension, G3/G4 ([1]; phase 1b, patients n (%)): 1 (2.63) %
- Abnormal thyroid function, Any grade ([1]; phase 1b, patients n (%)): 2 (5.26) %
- Abnormal thyroid function, G1/G2 ([1]; phase 1b, patients n (%)): 2 (5.26) %
- Acute kidney injury, Any grade ([1]; phase 1b, patients n (%)): 1 (2.63) %
- Acute kidney injury, G1/G2 ([1]; phase 1b, patients n (%)): 1 (2.63) %
- Anaemia, Any grade ([1]; phase 1b, patients n (%)): 6 (15.78) %
- Anorexia, Any grade ([1]; phase 1b, patients n (%)): 18 (47.36) %
- Ascites, Any grade ([1]; phase 1b, patients n (%)): 2 (5.26) %
- Asthenia, Any grade ([1]; phase 1b, patients n (%)): 1 (2.63) %
- Back pain, Any grade ([1]; phase 1b, patients n (%)): 2 (5.26) %
- Blurring of vision, Any grade ([1]; phase 1b, patients n (%)): 3 (7.89) %
- Blurring of vision, G1/G2 ([1]; phase 1b, patients n (%)): 3 (7.89) %
- Constipation, Any grade ([1]; phase 1b, patients n (%)): 6 (15.78) %
- Cough, Any grade ([1]; phase 1b, patients n (%)): 2 (5.26) %
- Dehydration, Any grade ([1]; phase 1b, patients n (%)): 2 (5.26) %
- Diarrhoea, Any grade ([1]; phase 1b, patients n (%)): 10 (26.31) %
- Dysgeusia, Any grade ([1]; phase 1b, patients n (%)): 12 (31.57) %
- Dyspnoea/Shortness of breath, Any grade ([1]; phase 1b, patients n (%)): 2 (5.26) %
- Dyspnoea/Shortness of breath, G1/G2 ([1]; phase 1b, patients n (%)): 2 (5.26) %
- Fever, Any grade ([1]; phase 1b, patients n (%)): 2 (5.26) %
- Giddiness, Any grade ([1]; phase 1b, patients n (%)): 3 (7.89) %
- Hyperglycaemia, Any grade ([1]; phase 1b, patients n (%)): 2 (5.26) %
- Hypersalivation, Any grade ([1]; phase 1b, patients n (%)): 1 (2.63) %
- Hyperuricaemia, Any grade ([1]; phase 1b, patients n (%)): 1 (2.63) %
- Hypocalcaemia, Any grade ([1]; phase 1b, patients n (%)): 1 (2.63) %
- Hypokalaemia, Any grade ([1]; phase 1b, patients n (%)): 7 (18.42) %
- Hypomaganesemia, Any grade ([1]; phase 1b, patients n (%)): 3 (7.89) %
- Hyponatremia, Any grade ([1]; phase 1b, patients n (%)): 20 (52.63) %
- Hypophosphataemia, Any grade ([1]; phase 1b, patients n (%)): 5 (13.15) %
- Increased creatinine, Any grade ([1]; phase 1b, patients n (%)): 2 (5.26) %
- Increased creatinine, G1/G2 ([1]; phase 1b, patients n (%)): 2 (5.26) %
- Lethargy, Any grade ([1]; phase 1b, patients n (%)): 1 (2.63) %
- Loss of Appetite, Any grade ([1]; phase 1b, patients n (%)): 8 (21.05) %
- Mood swing, Any grade ([1]; phase 1b, patients n (%)): 1 (2.63) %
- Mucositis, Any grade ([1]; phase 1b, patients n (%)): 2 (5.26) %
- Nausea, Any grade ([1]; phase 1b, patients n (%)): 12 (31.57) %
- Peripheral neuropathy, Any grade ([1]; phase 1b, patients n (%)): 2 (5.26) %
- Peripheral neuropathy, G1/G2 ([1]; phase 1b, patients n (%)): 2 (5.26) %
- Pneumonia, Any grade ([1]; phase 1b, patients n (%)): 1 (2.63) %
- Pulmonary embolism, Any grade ([1]; phase 1b, patients n (%)): 1 (2.63) %
- Pulmonary embolism, G1/G2 ([1]; phase 1b, patients n (%)): 1 (2.63) %
- Raised amylase/lipase, Any grade ([1]; phase 1b, patients n (%)): 1 (2.63) %
- Raised amylase/lipase, G1/G2 ([1]; phase 1b, patients n (%)): 1 (2.63) %
- Raised amylase/lipase, G3/G4 ([1]; phase 1b, patients n (%)): 1 (2.63) %
- Reflux, Any grade ([1]; phase 1b, patients n (%)): 1 (2.63) %
- Rt buttock pain, Any grade ([1]; phase 1b, patients n (%)): 1 (2.63) %
- Rt leg pain, Any grade ([1]; phase 1b, patients n (%)): 1 (2.63) %
- Thrombocytopenia, Any grade ([1]; phase 1b, patients n (%)): 6 (15.78) %
- Transaminitis, Any grade ([1]; phase 1b, patients n (%)): 3 (7.89) %
- URTI, Any grade ([1]; phase 1b, patients n (%)): 1 (2.63) %
- Urinary retention, Any grade ([1]; phase 1b, patients n (%)): 1 (2.63) %
- Vomiting, Any grade ([1]; phase 1b, patients n (%)): 8 (21.05) %
- Weight loss, Any grade ([1]; phase 1b, patients n (%)): 6 (15.78) %
- Abdominal discomfort, Any grade [2]: 3 (20) %
- Abdominal discomfort, G1/G2 [2]: 3 (20) %
- Anaemia, Any grade [2]: 3 (20) %
- Anorexia, Any grade [2]: 11 (73.33) %
- Conjunctivitis, Any grade [2]: 1 (6.66) %
- Constipation, Any grade [2]: 1 (6.66) %
- Dehydration, Any grade [2]: 2 (13.33) %
- Diarrhoea, Any grade [2]: 5 (33.33) %
- Dry skin, Any grade [2]: 1 (6.66) %
- Dysgeusia, Any grade [2]: 2 (13.33) %
- Edema, Any grade [2]: 1 (6.66) %
- Fatigue, Any grade [2]: 13 (86.66) %
- Giddiness, Any grade [2]: 2 (13.33) %
- Hypocalcaemia, Any grade [2]: 1 (6.66) %
- Hypokalaemia, Any grade [2]: 4 (26.66) %
- Hypomagnesemia, Any grade [2]: 6 (40) %
- Hyponatremia, Any grade [2]: 13 (86.66) %
- Hypophosphatemia, Any grade [2]: 6 (40) %
- Increased flatulence, Any grade [2]: 1 (6.66) %
- Increased flatulence, G1/G2 [2]: 1 (6.66) %
- Lethargy, Any grade [2]: 1 (6.66) %
- Nausea, Any grade [2]: 4 (26.66) %
- Thrombocytopenia, Any grade [2]: 4 (26.66) %
- Vomiting, Any grade [2]: 5 (33.33) %
- Weight loss, Any grade [2]: 4 (26.66) %
- tolerability ([3]; 40 mg/m^2 given 2 out of 3 weeks, Asian patient cohort): most tolerable
- DLTs ([3]; Schedule 1, 40 mg/m^2 twice-a-week continuous, six patients): no DLTs were observed
- patients with DLTs ([3]; Schedule 2, 50 mg/m^2 once a week, three patients): none of the three patients
- DLTs ([3]; Schedule 2, 60 mg/m^2 once a week, three patients): did not show any DLTs
- patients with grade 3 fatigue that persisted for more than 5 days ([3]; Schedule 2, 70 mg/m^2 once a week, additional four patients): one patient
- patients with grade 3 thrombocytopenia [3, 6]: one patient
- patients with grade 3 vomiting [3, 6]: one patient
- patients developing DLTs ([3]; Schedule 3, 40 mg/m^2 twice a week 2 out of 3 weeks): 0/3
- patients with G3 fatigue ([3]; Schedule 3, 50 mg/m^2, first six patients): one out of six patients
- patients with G3 dehydration from loss of appetite [3, 7]: One out of the subsequent four patients
- patients with G3 hyponatremia [3, 7]: one other patient
- patients with G3 diarrhoea and G3 syncope ([3]; Schedule 4, 16 mg/m^2 three times a week continuous): two out of five patients
- patients developing DLTs (G3 fatigue and G3 septicaemia) ([3]; Schedule 4, 20 mg/m^2 three times a week continuous): two out of six patients
- tolerability of schedule ([3]; Schedule 4, three-times-a-week continuous dosing): deemed intolerable
- deaths within 30 days of the last study drug administration ([3]; phase 1a cohort, none related to the study drug): eight
- RP2D, flat dose ([3]; twice a week with a 1-week drug holiday every 3-week cycle): 60 mg
- Abdominal discomfort, Any grade [4]: 2 (18.18) %
- Abdominal discomfort, G1/G2 [4]: 2 (18.18) %
- Anaemia, Any grade [4]: 3 (27.27) %
- Anorexia, Any grade [4]: 5 (45.45) %
- Cataract, Any grade [4]: 1 (9.09) %
- Diarrhoea, Any grade [4]: 4 (36.36) %
- Dysgeusia, Any grade [4]: 2 (18.18) %
- Dyspnoea/Shortness of breath, Any grade [4]: 3 (27.27) %
- Dyspnoea/Shortness of breath, G1/G2 [4]: 2 (18.18) %
- Dyspnoea/Shortness of breath, G3/G4 [4]: 1 (9.09) %
- Fatigue, Any grade [4]: 11 (100) %
- Hypocalcaemia, Any grade [4]: 1 (9.09) %
- Hypokalaemia, Any grade [4]: 1 (9.09) %
- Hypomagnesemia, Any grade [4]: 3 (27.27) %
- Hyponatremia, Any grade [4]: 10 (90.90) %
- Hypophosphatemia, Any grade [4]: 1 (9.09) %
- Nausea, Any grade [4]: 2 (18.18) %
- Neutropenia, Any grade [4]: 1 (9.09) %
- Thrombocytopenia, Any grade [4]: 6 (54.54) %
- Vomiting, Any grade [4]: 2 (18.18) %
- Weight loss, Any grade [4]: 3 (27.27) %
